Results on 20 compounds are retold here after ChEMBL document CHEMBL2321806 (J Med Chem, 2013).

In experiment [1] the target is T1, Insulin-degrading enzyme (Homo sapiens, UniProt P14735). Briefly: Inhibition of human recombinant IDE-mediated FRET1 degradation. The note with it: read-out: Ki(app).
For experiment [2], the target named is T1, Insulin-degrading enzyme. In words: Inhibition of human recombinant IDE-mediated fluorescein-Abeta-(1-40)-Lys-biotin degradation. The note with it: read-out: Ki(app). In outline: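 Aβ (200 nM) degradation by recombinant human IDE at 22 °C in HEPES pH 7.4 buffer with 100 mM NaCl, 10 mM MgCl₂, 0.05% BSA.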
Experiment [3] deals with T1, Insulin-degrading enzyme. In words: Inhibition of human recombinant IDE-mediated insulin degradation. The following applies: read-out: Ki(app). In outline:
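Insulin (2 nM) breakdown by recombinant human IDE in 50 mM HEPES pH 7.4, 100 mM NaCl, 10 mM MgCl₂, 0.05% BSA at 22 °C.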

The target of experiment [4] is T2, Matrilysin (Homo sapiens) (UniProt P09237).
T2 sequence (whole entry): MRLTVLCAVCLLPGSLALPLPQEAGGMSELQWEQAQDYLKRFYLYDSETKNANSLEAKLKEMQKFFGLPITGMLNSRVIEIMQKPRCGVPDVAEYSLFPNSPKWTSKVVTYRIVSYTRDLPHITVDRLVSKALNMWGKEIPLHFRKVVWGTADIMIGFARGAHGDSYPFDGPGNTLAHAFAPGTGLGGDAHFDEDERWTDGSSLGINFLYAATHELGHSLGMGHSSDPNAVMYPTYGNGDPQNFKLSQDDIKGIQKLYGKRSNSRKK
Briefly: (§1) Inhibition of MMP7 (unknown origin)-mediated omniMMP degradation. In outline: (§2)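 Each protease (NEP, ECE1, ACE, MMP-2, MMP-7) was tested against the shared fluorogenic peptide substrate OmniMMP, with inhibitor concentrations up to 10 μM. IC50 values were taken from the dose-response data.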

For experiment [5], the target named is T3, Endothelin-converting enzyme 1 (Homo sapiens) (UniProt P42892).
T3 sequence (whole entry): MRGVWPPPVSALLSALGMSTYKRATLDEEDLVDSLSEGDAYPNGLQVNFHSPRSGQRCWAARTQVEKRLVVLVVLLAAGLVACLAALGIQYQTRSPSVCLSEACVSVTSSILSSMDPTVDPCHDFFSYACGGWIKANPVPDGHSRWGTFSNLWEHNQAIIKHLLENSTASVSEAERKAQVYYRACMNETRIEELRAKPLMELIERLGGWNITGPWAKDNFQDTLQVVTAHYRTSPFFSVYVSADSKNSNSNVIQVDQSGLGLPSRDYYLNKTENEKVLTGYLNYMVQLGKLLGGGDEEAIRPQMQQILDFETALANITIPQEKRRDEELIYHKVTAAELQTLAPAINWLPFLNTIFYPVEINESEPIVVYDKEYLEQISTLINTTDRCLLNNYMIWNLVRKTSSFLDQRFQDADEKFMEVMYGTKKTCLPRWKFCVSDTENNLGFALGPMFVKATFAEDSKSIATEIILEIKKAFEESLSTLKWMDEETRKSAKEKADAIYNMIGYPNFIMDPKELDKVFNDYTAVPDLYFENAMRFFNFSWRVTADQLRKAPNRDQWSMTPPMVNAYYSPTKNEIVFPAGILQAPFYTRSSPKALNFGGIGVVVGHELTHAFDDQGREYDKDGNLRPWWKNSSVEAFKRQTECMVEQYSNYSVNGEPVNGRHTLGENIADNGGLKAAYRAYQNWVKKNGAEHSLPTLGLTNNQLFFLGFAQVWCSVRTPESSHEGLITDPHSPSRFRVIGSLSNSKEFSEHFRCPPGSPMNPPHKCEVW
Briefly: Inhibition of ECE1 (unknown origin)-mediated omniMMP degradation up to 10 uM. Summed up: as §2

The target of experiment [6] is Neprilysin (Homo sapiens) (UniProt P08473). In words: Inhibition of NEP (unknown origin)-mediated omniMMP degradation up to 10 uM. In outline:
as §2

The target in experiment [7] is Angiotensin-converting enzyme (Homo sapiens) (UniProt P12821). Briefly: Inhibition of ACE (unknown origin)-mediated omniMMP degradation up to 10 uM. Summed up: as §2
Experiment [8] addresses T2, Matrilysin (Homo sapiens). In words: Inhibition of MMP7 (unknown origin)-mediated omniMMP degradation up to 10 uM. Summed up:
as §2

The target in experiment [9] is 72 kDa type IV collagenase (Homo sapiens) (UniProt P08253). Briefly: Inhibition of MMP2 (unknown origin)-mediated omniMMP degradation up to 10 uM. In outline:
as §2

Another experiment addresses T4, Matrilysin (Homo sapiens, UniProt P09237).
T4 sequence (P09237 whole entry): T2 sequence (whole entry)
The description is as §1. In outline: as §2

Experiment [10] concerns the target T1, Insulin-degrading enzyme. In words: Selectivity ratio of apparent Ki for human recombinant IDE-mediated insulin degradation to apparent Ki for human recombinant IDE-mediated FRET1 degradation.

The source made the active and inactive calls. No cut-off for these calls is given here.

T1 sequence (P14735 whole entry): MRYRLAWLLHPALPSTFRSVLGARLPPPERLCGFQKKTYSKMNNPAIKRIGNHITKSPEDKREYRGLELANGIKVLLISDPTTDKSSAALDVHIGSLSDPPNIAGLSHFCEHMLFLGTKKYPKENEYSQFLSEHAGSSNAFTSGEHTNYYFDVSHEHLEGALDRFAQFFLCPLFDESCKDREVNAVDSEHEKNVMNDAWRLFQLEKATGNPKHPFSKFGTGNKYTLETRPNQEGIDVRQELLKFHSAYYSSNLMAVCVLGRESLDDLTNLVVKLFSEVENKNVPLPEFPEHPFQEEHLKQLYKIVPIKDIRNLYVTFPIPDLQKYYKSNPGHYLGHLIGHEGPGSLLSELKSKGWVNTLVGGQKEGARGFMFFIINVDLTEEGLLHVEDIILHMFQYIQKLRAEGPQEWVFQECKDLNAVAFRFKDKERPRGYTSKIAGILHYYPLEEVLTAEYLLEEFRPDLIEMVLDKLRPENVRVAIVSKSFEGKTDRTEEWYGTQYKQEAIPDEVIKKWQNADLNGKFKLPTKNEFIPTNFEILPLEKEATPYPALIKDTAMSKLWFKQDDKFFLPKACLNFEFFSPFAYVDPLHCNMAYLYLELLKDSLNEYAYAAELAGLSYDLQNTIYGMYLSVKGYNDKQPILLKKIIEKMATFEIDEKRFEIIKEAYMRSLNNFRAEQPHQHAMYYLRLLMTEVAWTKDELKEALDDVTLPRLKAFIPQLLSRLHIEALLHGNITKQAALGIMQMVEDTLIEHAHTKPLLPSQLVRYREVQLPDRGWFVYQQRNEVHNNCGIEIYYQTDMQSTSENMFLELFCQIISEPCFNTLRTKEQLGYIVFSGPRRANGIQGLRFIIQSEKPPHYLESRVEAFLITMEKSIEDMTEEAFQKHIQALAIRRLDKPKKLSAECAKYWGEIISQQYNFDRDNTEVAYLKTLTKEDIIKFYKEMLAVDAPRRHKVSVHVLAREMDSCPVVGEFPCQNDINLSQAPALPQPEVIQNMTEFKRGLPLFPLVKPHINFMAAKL
Sequence of 72 kDa type IV collagenase (Homo sapiens) (P08253 110-660 limits assumed): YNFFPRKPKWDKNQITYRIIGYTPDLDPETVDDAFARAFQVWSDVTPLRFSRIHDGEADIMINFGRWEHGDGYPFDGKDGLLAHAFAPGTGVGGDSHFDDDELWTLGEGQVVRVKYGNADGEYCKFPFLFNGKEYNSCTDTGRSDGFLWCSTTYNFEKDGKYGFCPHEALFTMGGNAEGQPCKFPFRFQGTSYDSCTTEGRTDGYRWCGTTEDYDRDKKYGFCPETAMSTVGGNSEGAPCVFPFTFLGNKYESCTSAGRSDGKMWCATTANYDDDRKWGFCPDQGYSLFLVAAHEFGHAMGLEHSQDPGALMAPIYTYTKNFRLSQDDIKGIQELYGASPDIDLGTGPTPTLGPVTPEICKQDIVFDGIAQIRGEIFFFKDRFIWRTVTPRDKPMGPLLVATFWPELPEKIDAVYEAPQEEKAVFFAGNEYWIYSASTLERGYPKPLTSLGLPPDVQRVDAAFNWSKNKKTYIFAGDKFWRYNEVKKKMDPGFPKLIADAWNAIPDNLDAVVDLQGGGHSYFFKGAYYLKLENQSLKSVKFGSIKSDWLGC
Sequence of Angiotensin-converting enzyme (Homo sapiens) (P12821 whole entry): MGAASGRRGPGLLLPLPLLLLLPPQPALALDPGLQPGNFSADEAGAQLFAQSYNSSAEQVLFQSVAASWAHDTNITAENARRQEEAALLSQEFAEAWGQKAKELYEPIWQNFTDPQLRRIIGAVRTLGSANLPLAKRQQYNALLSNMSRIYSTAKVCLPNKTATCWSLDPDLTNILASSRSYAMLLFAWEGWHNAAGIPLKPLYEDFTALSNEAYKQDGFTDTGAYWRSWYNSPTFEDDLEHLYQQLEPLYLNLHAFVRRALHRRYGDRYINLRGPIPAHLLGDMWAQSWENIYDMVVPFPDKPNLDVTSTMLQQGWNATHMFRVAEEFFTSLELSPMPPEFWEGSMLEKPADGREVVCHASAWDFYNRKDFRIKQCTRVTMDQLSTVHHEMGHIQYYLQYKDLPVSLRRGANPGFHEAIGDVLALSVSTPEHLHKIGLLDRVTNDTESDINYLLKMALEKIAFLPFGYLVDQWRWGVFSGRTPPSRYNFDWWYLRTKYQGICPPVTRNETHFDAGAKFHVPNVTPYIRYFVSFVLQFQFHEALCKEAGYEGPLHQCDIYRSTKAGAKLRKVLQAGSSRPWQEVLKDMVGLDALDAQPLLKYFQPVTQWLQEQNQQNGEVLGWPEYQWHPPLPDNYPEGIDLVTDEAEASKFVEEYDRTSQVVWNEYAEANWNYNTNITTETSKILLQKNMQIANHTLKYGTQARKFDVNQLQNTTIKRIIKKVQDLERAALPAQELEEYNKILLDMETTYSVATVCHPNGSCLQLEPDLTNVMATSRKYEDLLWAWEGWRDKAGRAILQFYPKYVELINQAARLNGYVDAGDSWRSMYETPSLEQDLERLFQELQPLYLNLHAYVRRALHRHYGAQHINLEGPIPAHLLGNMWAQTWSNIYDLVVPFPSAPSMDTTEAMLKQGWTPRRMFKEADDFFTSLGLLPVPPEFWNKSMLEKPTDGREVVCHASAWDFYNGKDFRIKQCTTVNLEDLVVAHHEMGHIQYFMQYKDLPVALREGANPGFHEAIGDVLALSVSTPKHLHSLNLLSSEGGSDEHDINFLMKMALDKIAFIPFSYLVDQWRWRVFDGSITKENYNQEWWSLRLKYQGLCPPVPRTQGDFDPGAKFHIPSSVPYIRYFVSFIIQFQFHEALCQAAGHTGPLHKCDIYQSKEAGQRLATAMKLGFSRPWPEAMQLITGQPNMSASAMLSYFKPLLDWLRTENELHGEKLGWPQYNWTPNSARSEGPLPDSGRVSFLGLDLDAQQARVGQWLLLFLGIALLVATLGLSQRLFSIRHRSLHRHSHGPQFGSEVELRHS
Sequence of Neprilysin (Homo sapiens) (P08473 whole entry): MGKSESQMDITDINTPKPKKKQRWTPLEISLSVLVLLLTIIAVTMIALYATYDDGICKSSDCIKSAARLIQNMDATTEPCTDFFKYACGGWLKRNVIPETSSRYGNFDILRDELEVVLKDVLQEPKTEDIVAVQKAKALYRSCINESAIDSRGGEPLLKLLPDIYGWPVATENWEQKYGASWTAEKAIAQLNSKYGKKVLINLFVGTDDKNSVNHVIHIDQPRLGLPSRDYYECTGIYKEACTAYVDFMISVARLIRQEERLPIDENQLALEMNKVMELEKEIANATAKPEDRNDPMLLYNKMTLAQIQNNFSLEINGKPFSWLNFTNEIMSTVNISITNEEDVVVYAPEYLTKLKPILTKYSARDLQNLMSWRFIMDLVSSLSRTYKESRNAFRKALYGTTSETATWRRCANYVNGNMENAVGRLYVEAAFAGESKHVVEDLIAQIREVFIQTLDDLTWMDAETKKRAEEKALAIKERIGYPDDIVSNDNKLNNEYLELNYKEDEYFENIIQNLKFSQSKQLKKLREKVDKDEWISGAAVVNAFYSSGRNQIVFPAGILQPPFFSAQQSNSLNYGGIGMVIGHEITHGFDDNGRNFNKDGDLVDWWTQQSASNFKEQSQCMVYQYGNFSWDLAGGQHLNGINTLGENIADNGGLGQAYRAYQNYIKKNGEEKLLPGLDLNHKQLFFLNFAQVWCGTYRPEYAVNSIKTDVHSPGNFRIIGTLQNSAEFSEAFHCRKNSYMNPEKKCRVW

For the compound `NC(N)=NCCC[C@@H](NC(=O)[C@@H](Cc1c[nH]c2ccccc12)NC(=O)[C@H](N)CCC(=O)O)C(=O)N[C@H](Cc1ccc2ccccc2c1)C(=O)NO`, the Ki worked out at 49.8 nM at Insulin-degrading enzyme [1], 228 nM at Insulin-degrading enzyme [2] and 3260 nM on Insulin-degrading enzyme [3].

With `N=C(N)NCCC[C@H](NC(=O)[C@@H](CC(=O)NO)Cc1ccc2ccccc2c1)C(=O)N[C@@H](Cc1c[nH]c2ccccc12)C(=O)N[C@@H](CCC(=O)O)C(N)=O`, the Ki on Insulin-degrading enzyme [1] came out at 2.96 nM; on Insulin-degrading enzyme [2] it was 21.7 nM; on Insulin-degrading enzyme [3], 37.9 nM. For the same compound, in experiment [4], the inhibition result was “Active”.

As to `C=CCOC(=O)[C@H](CCCN=C(N)N)NC(=O)[C@@H](CC(=O)NO)Cc1ccc2ccccc2c1`, the Ki on Insulin-degrading enzyme [1] came to 87 nM; at Insulin-degrading enzyme [2], 107 nM; on Insulin-degrading enzyme [3], 1280 nM.

As to `N=C(N)NCCC[C@@H](NC(=O)[C@@H](Cc1ccc(O)cc1)NC(=O)[C@H](N)CCC(=O)O)C(=O)N[C@H](Cc1ccc2ccccc2c1)C(=O)NO`, the values for the Ki on Insulin-degrading enzyme [1], on Insulin-degrading enzyme [2] and at Insulin-degrading enzyme [3] were 85.1 nM, 365 nM and 833 nM, respectively.

In the case of `N=C(N)NCCCC[C@H](NC(=O)[C@@H](CC(=O)NO)Cc1ccc2ccccc2c1)C(N)=O`, the Ki on Insulin-degrading enzyme [1] is above 33000 nM.

For the compound `N=C(N)NCCCC[C@H](NC(=O)[C@H](CC(=O)NO)Cc1ccc2ccccc2c1)C(N)=O`, the Ki at Insulin-degrading enzyme [1] is above 33000 nM.

On to `NC(=O)[C@H](CCCN=C(N)N)NC(=O)[C@H](Cc1ccc2ccccc2c1)[C@@H](O)C(=O)NO`, for which, at Insulin-degrading enzyme [1], the Ki worked out at 7020 nM.

Regarding `CC(=O)N[C@@H](CCC(=O)O)C(=O)N[C@@H](Cc1c[nH]c2ccccc12)C(=O)N[C@@H](CCCN=C(N)N)C(=O)[C@H](CC(=O)NO)Cc1ccc2ccccc2c1`, the Ki at Insulin-degrading enzyme [1] turned out to be 78 nM.

As to `C=CCOC(=O)[C@H](CCCNC(=N)N)NC(=O)[C@H](CC(=O)NO)Cc1ccc2ccccc2c1`, the Ki on Insulin-degrading enzyme [1] was determined as 5280 nM.

With `CC(=O)N[C@@H](CCC(=O)NCCNc1cccc2c(S(=O)(=O)O)cccc12)C(=O)N[C@H](Cc1ccc(O)cc1)C(=O)N(C(=O)c1ccccc1)[C@H](Cc1ccccc1)C(=O)N[C@H](Cc1ccc2ccccc2c1)C(=O)NO`, the Ki was found to be 43.7 nM at Insulin-degrading enzyme [1], 1.4 nM at Insulin-degrading enzyme [2] and 410 nM on Insulin-degrading enzyme [3].

As for `NC(=O)[C@H](CCCN=C(N)N)NC(=O)[C@@H](CC(=O)NO)Cc1ccc2ccccc2c1`, on Insulin-degrading enzyme [1], the Ki was 1150 nM.

As to `NC(=O)[C@H](CCC(=O)O)NC(=O)[C@H](Cc1c[nH]c2ccccc12)NC(=O)[C@H](CCCN=C(N)N)NC(=O)[C@H](Cc1ccc2ccccc2c1)[C@@H](O)C(=O)NO`, the Ki at Insulin-degrading enzyme [1] amounted to 103 nM; at Insulin-degrading enzyme [2], 927 nM; on Insulin-degrading enzyme [3], 1890 nM.

Take `N=C(N)NCCC[C@H](NC(=O)[C@H](Cc1ccc2ccccc2c1)[C@@H](O)C(=O)NO)C(=O)N[C@@H](Cc1c[nH]c2ccccc12)C(=O)N[C@@H](CCC(=O)O)C(N)=O`: the inhibition result in experiment [5], in experiment [6], in experiment [7], in experiment [8] and in [9] was “inactive” in each case.

Consider `N=C(N)NCCCC[C@H](NC(=O)[C@H](Cc1ccc2ccccc2c1)[C@H](O)C(=O)NO)C(N)=O`, for which the Ki at Insulin-degrading enzyme [1] was above 33000 nM.

`NC(=O)[C@H](CCCN=C(N)N)NC(=O)[C@H](Cc1ccc2ccccc2c1)[C@H](O)C(=O)NO`: the Ki on Insulin-degrading enzyme [1] turned out to be 7750 nM.

For the compound `NC(=O)[C@H](CCCN=C(N)N)NC(=O)[C@H](CC(=O)NO)Cc1ccc2ccccc2c1`, the Ki at Insulin-degrading enzyme [1] was above 33000 nM.

Consider `NC(=O)[C@H](CCC(=O)O)NC(=O)[C@H](Cc1c[nH]c2ccccc12)NC(=O)[C@H](CCCN=C(N)N)NC(=O)[C@H](Cc1ccc2ccccc2c1)[C@H](O)C(=O)NO`, for which the Ki is 25.9 nM on Insulin-degrading enzyme [1], 70.3 nM at Insulin-degrading enzyme [2] and 275 nM at Insulin-degrading enzyme [3]. Moreover, the half-maximal inhibitory concentration (IC50) against Matrilysin is 1150 nM.

As for `N=C(N)NCCC[C@H](NC(=O)[C@H](CC(=O)NO)Cc1ccc2ccccc2c1)C(=O)N[C@@H](Cc1c[nH]c2ccccc12)C(=O)N[C@@H](CCC(=O)O)C(N)=O`, on Insulin-degrading enzyme [1], the Ki was determined as 73.3 nM.

In the case of `CC[C@@H](C)[C@H]1NC(=O)[C@@H](Cc2ccccc2)NC(=O)[C@@H](Cc2cnc[nH]2)NC(=O)[C@@H](CC(=O)O)NC(=O)CC[C@H](C(=O)N[C@H](Cc2c[nH]c3ccccc23)C(=O)N[C@H](CCCN=C(N)N)C(=O)N[C@H](Cc2ccc3ccccc3c2)C(=O)NO)NC(=O)[C@@H](CCCN=C(N)N)NC1=O`, the Ki at Insulin-degrading enzyme [1] worked out at 23.1 nM; on Insulin-degrading enzyme [2], 246 nM; at Insulin-degrading enzyme [3], 171 nM.

For `N=C(N)NCCC[C@@H](NC(=O)[C@@H](Cc1c[nH]c2ccccc12)NC(=O)[C@H](N)CCC(=O)O)C(=O)N[C@H](Cc1ccc2ccccc2c1)C(=O)NO`, the Ratio Ki(app) at Insulin-degrading enzyme [10] was above 60.

The term IC50 denotes the concentration that gives 50% inhibition.
